The test system of data set [1] is Vesicular stomatitis virus. The experiment in a line: Antiviral activity against Vesicular stomatitis virus infected in EPT cells assessed as inhibition of virus-induced cytopathic effect treated immediately after viral infection measured after 24 hrs. Format: functional, organism-based. In a few lines:
(§1)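 VSV grown in EPT or L929 cells to about 10⁶ ID₅₀/0.1 mL. Compounds in serial double dilution were added to cell monolayers at 37 °C, 5% CO₂, either 24 h before infection (preventive) or immediately after it (therapeutic). VSV was then added and cultures held 24 h. Cytopathic effect was scored microscopically. IC₅₀ is reported as −lg molar concentration giving 50% inhibition of cytopathic action, with confidence interval at P < 0.05.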

For data set [2], the system named is Vesicular stomatitis virus. The experiment in a line: Antiviral activity against Vesicular stomatitis virus infected in mouse L929 cells assessed as inhibition of virus-induced cytopathic effect treated immediately after viral infection measured after 24 hrs. It counts as functional, organism-based. The conditions noted are these: L929, 24 h. In a few lines:
as §1
Background: Protection from cytopathic effect is a common read-out in antiviral testing.

Data set [3] relates to Vesicular stomatitis virus. The experiment in a line: Antiviral activity against Vesicular stomatitis virus in mouse L929 cells assessed as inhibition of virus-induced cytopathic effect treated 24 hrs before viral infection measured after 24 hrs. It counts as functional, organism-based. In a few lines:
as §1

The nature of data set [4]: Selectivity index, CC50 for mouse L929 cells to IC50 for Vesicular stomatitis virus treated 24 hrs before viral infection. It counts as functional. In a few lines: (§2)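 SI = CC₅₀/IC₅₀ for each cell line and each regimen (treatment 24 h before or immediately after VSV infection). For CC₅₀, the medium on EPT or L929 monolayers was replaced with maintenance medium containing 5% newborn calf serum plus compound at 1–1000. After 24–48 h at 37 °C, 5% CO₂, cells were stained with 0.5% crystal violet in 70% ethanol and read at 540/620. CC₅₀ is the concentration giving 50% monolayer destruction.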

Data set [5] in a line: Selectivity index, CC50 for […] EPT cells to IC50 for Vesicular stomatitis virus treated immediately after viral infection. It counts as functional. The gist of the method:
as §2

Data set [6] has as its system Vesicular stomatitis virus. The experiment in a line: Antiviral activity against Vesicular stomatitis virus in EPT cells assessed as inhibition of virus-induced cytopathic effect treated 24 hrs before viral infection measured after 24 hrs. Format: functional, organism-based. The gist of the method:
as §1

Data set [7] has as its system L929. The experiment in a line: Induction of IFN activity in mouse L929 cells assessed as interferon titer at 1.1 uM after 24 hrs by microscopical method. Format: functional. The gist of the method: (§3)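 Compounds were added to murine fibroblast L929 or piglet testicular EPT cells. Supernatant was taken after 24 and 48 h at 37 °C, 5% CO₂. IFN titers in the supernatant were then determined on L929 and EPT cell cultures.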

The nature of data set [8]: (§4) Cytotoxicity against mouse L929 cells after 24 to 48 hrs. Format: cell-based. The conditions noted are these: L929 cells. The gist of the method:
(§5)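 Monolayers at 37 °C, 5% CO₂; growth medium (L929: Eagle's MEM, EPT: Medium 199; both with 10% calf embryo serum and kanamycin, plus glutamine for L929) replaced by maintenance medium with 5% newborn calf serum holding compound at 1–1000. Read at 24–48 h after 0.5% crystal violet/70% ethanol staining, 540/620 nm. CC₅₀ = 50% monolayer destruction, given as −lg (M), confidence interval at P < 0.05.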

A short description of data set [9]: Cytotoxicity against pig EPT cells after 24 to 48 hrs. It counts as cell-based, Sus scrofa. As to conditions: for CC50: EPT cells; for pCC50: ept. In a few lines:
as §5

Data set [10] can be described thus: Induction of IFN activity in pig EPT cells assessed as interferon titer at 1.5 uM after 24 hrs by microscopical method. It counts as functional, Sus scrofa. The gist of the method: as §3
Data set [11] in a line: Selectivity index, CC50 for mouse L929 cells to IC50 for Vesicular stomatitis virus treated immediately after viral infection. It counts as functional. The gist of the method: as §2
Data set [12] is described as follows: Selectivity index, CC50 for pig EPT cells to IC50 for Vesicular stomatitis virus treated 24 hrs before viral infection. It counts as functional. In a few lines: as §2
Data set [13] is described as follows: Ratio of tilorone CC50 for […] EPT cells to IC50 for Vesicular stomatitis virus treated 24 hrs before viral infection over compound CC50 for […] EPT cells to IC50 for Vesicular stomatitis virus treated 24 hrs before viral infection.
Data set [14] deals with L929. Described as §4. It counts as cell-based. The conditions noted are these: l929. In a few lines: as §5

As to `CCCN(CCC)CCn1c2ccccc2c2nc3ccccc3nc21`, the IC50 in data set [1] was 6.61 µM; in data set [2] it was 3.55 µM; in data set [3] it was 1.29 µM; in data set [6], 2.69 µM. Moreover, the “Ratio CC50/IC50” value in [4] worked out at 169; in data set [5] it was 23; in data set [11] it was 158; in data set [12] it was 55. Besides, the Activity was found to be 8 in the data set on L929 [7] and 32 in data set [10]. Also, the CC50 in [8] was 219 µM; in data set [9] it was 148 µM.
Take `c1ccc2nc3c(nc2c1)c1ccccc1n3CCN1CCCCCC1`: the IC50 in data set [1] was 7.94 µM; in data set [2], 3.8 µM; in data set [3], 1.29 µM; in data set [6], 2.69 µM. Also, the “Ratio CC50/IC50” value in [4] is given as 110; in data set [5], 17; in data set [11] it was 62; in [12] it was 49. The Activity in the data set with L929 [7] was 64; in data set [10], 32. For the same molecule, the CC50 was 145 µM in [8] and 132 µM in [9].
Turning to `CN1CCN(CCn2c3ccccc3c3nc4ccccc4nc32)CC1`, the IC50 is 4.68 µM in data set [1], 4.79 µM in data set [2], 1.38 µM in [3] and 1.45 µM in data set [6]. Besides, the “Ratio CC50/IC50” value in data set [4] stood at 71; in data set [5] it was 17; in data set [11], 46; in [12], 57. The Activity is reported as 4 in the data set with L929 [7] and 32 in data set [10]. Also, the CC50 is 97.7 µM in data set [8] and 81.3 µM in [9].
Turning to `CC1CCCCN1CCn1c2ccccc2c2nc3ccccc3nc21` (stereo unspecified), the IC50 is 4.07 µM in data set [1], 1.91 µM in [2], 1.26 µM in data set [3] and 2.63 µM in [6]. Besides, the “Ratio CC50/IC50” value came out at 185 in data set [4], 98 in [5], 74 in data set [11] and 149 in data set [12]. The Activity (in the data set on L929 [7]; in [10]) was 32 in each case. The figures for the 50% cytotoxic concentration (CC50) in [8] and in data set [9] were 234 µM and 398 µM, respectively.
As for `CC1CCN(CCn2c3ccccc3c3nc4ccccc4nc32)CC1`, the IC50 in data set [1] was 20 µM; in [2], 2.29 µM; in data set [3], 1.62 µM; in [6], 1.58 µM. For the same molecule, the “Ratio CC50/IC50” value in data set [4] is recorded as 358; in data set [5], 142; in data set [11], 78; in data set [12], 1783. Moreover, the Activity in the data set on L929 [7] stood at 8; in data set [10], 32. In data set [8], this molecule gave a 50% cytotoxic concentration (CC50) of 575 µM. In [9], this molecule came in with a pCC50 of 2.55. Also, the Ratio in data set [13] worked out at 20.
Consider `CN(C)CCn1c2ccccc2c2nc3ccccc3nc21`, for which the IC50 in data set [1] is 9.55 µM; in [2] it was 11.2 µM; in data set [3] it was 1.45 µM; in data set [6] it was 1.45 µM. Besides, the “Ratio CC50/IC50” value is on record as 63 in data set [4], 9 in [5], 58 in data set [11] and 56 in data set [12]. Besides, the values for the Activity (in the data set on L929 [7]; in [10]) were 16 and 32, respectively. In addition, the half-maximal cytotoxic concentration (CC50) in data set [8] is 91.2 µM; in [9], 81.3 µM.
Take `CCN(CC)CCn1c2ccccc2c2nc3ccccc3nc21`: the IC50 is 6.17 µM in data set [1], 2.19 µM in [2], 1.29 µM in data set [3] and 3.39 µM in data set [6]. Also, the “Ratio CC50/IC50” value in data set [4] is recorded as 499; in data set [5], 76; in data set [11], 79; in data set [12] it was 139. Further, the Activity with L929 [7] is given as 64; in data set [10], 32. Besides, the CC50 in [8] is 646 µM; in data set [9] it was 457 µM.
Consider `CCCCN(C)CCn1c2ccccc2c2nc3ccccc3nc21`, for which the IC50 in [1] is 4.79 µM; in [2], 2.34 µM; in [3], 1.45 µM; in [6], 3.02 µM. For the same molecule, the “Ratio CC50/IC50” value turned out to be 388 in data set [4], 43 in [5], 41 in [11] and 68 in data set [12]. The figures for the Activity (with L929 [7]; in data set [10]) were 16 and 32, respectively. The CC50 was 562 µM in [8] and 204 µM in data set [9].
Consider `CCCCN(CC)CCn1c2ccccc2c2nc3ccccc3nc21`, for which the IC50 in [1] was 13.2 µM; in data set [2], 3.39 µM; in data set [3], 3.16 µM; in data set [6], 13.2 µM. The “Ratio CC50/IC50” value worked out at 54 in data set [4], 6 in data set [5], 27 in data set [11] and 6 in [12]. For the same molecule, the Activity (in the data set with L929 [7]; in data set [10]) was 8 each time. The figures for the CC50 in data set [8] and in [9] were 174 µM and 83.2 µM, respectively.
On to `c1ccc2nc3c(nc2c1)c1ccccc1n3CCN1CCCC1`, for which the IC50 is 4.07 µM in [1], 2.24 µM in data set [2], 1.32 µM in data set [3] and 2.69 µM in data set [6]. The “Ratio CC50/IC50” value in data set [4] came out at 59; in [5], 40; in [11], 468; in data set [12], 60. Moreover, the Activity is on record as 32 with L929 [7] and 64 in data set [10]. The CC50 in data set [8] is 75.9 µM; in data set [9], 162 µM.
With `c1ccc2nc3c(nc2c1)c1ccccc1n3CCN1CCCCC1`, the IC50 in [1] is 5.62 µM; in data set [2] it was 2.57 µM; in data set [3] it was 1.35 µM; in data set [6], 2.88 µM. For the same molecule, the “Ratio CC50/IC50” value is given as 132 in data set [4], 164 in data set [5], 224 in data set [11] and 323 in data set [12]. The Activity in the data set with L929 [7] is on record as 64; in [10], 32. Moreover, the figures for the CC50 in data set [8] and in data set [9] were 178 µM and 933 µM, respectively.
For `c1ccc2nc3c(nc2c1)c1ccccc1n3CCN1CCOCC1`, the figures for the IC50 in [2], in data set [3] and in data set [6] were 4.47 µM, 1.62 µM and 1.62 µM, respectively. Further, the “Ratio CC50/IC50” value in data set [4] is recorded as 659; in data set [11], 17; in data set [12], 1258. The Activity in the data set with L929 [7] was 8; in data set [10] it was 16. Moreover, the pCC50 stood at 2.97 with L929 [14] and 2.69 in [9]. Also, in data set [13], the Ratio is recorded as 15.
Take `CCN(CC)CCOc1ccc2c(c1)C(=O)c1cc(OCCN(CC)CC)ccc1-2.Cl.Cl` [TILORONE HYDROCHLORIDE]: the IC50 in [1] was 13.5 µM; in data set [2], 13.8 µM; in [3], 1.45 µM; in data set [6], 1.32 µM. The “Ratio CC50/IC50” value in data set [4] is listed as 80; in data set [5], 10; in data set [11], 10; in data set [12], 80. Moreover, the Activity (with L929 [7]; in data set [10]) was 32 throughout. Besides, the CC50 in data set [8] is 112 µM; in [9] it was 107 µM.

The term IC50 denotes the concentration that gives 50% inhibition. A word on the CC50: it is the concentration that lowers cell viability or growth by half. Read a low CC50 as greater toxicity to the cells. For orientation: pCC50 means the negative decadic logarithm of the CC50, by convention in mol/L.

(Values after ChEMBL document CHEMBL1154890, “Synthesis, cytotoxicity, antiviral activity and interferon inducing ability of 6-(2-aminoethyl)-6H-indolo[2,3-b]quinoxalines” (Eur J Med Chem, 2010).)
